Assay results: ChEMBL document CHEMBL4406821, “Novel dual inhibitors targeting CDK4 and VEGFR2 synergistically suppressed cancer progression and angiogenesis” (Eur J Med Chem, 2019)
Activity calls are given as the source filed them. No cut-off for these calls is given here.

Experiments:
SiHa [1] = experiment: Induction of apoptosis in human SiHa cells assessed as decrease in Ki67 expression at 40 to 80 nM incubated for 48 hrs by Western blot analysis; format: functional, cell-based
Procedure, shortened: (§1)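 Cancer cells were exposed to graded concentrations for 48 h, washed three times in PBS and lysed in RIPA buffer. Immunoblots were probed with anti-Rb, anti-phospho-Rb, anti-Ki67 and anti-Bcl-2, each at 1:1000. β-actin served as loading control.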

[2] = AUC (0 to infinity) in Sprague-Dawley rat at 10 mg/kg, po by HPLC-MS analysis; format: ADME, organism-based; parameters: dose 10 mg/kg, time infinity, route oral; settings: in vivo
Procedure, shortened: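 Rats fitted with jugular vein catheters for serial blood sampling. Compound dissolved in saline with 5% (v/v) DMSO and given as a single 10 mg/kg dose iv or po after an overnight fast, n = 5 per group. Plasma isolated at once and measured by HPLC with tandem MS detection. Parameters derived by noncompartmental fitting.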

CDK4/Cyclin D3 = CDK4/Cyclin D3 (Homo sapiens, UniProt P11802); experiment: Inhibition of recombinant full length human CDK4/Cyclin D3 using Rb-fragmen as substrate incubated for 40 mins by [gamma-33P]-ATP based radiometric assay; format: protein-complex assay
[3] = molecular target: Tyrosine-protein kinase Blk (Homo sapiens) (UniProt P51451); experiment: Inhibition of recombinant full length human BLK at 1 uM using poly(Glu, Tyr) 4:1 as substrate incubated for 40 mins in presence of [gamma-33P]-ATP by scintillation counting method relative to control
Procedure, shortened: (§2)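 Kinase panel profiling at 1 μM performed by Eurofins KinaseProfiler; percent inhibition reported as mean of two independent experiments.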

[4] = molecular target: Epithelial discoidin domain-containing receptor 1 (Homo sapiens) (UniProt Q08345); experiment: Inhibition of recombinant human DDR1 (492 to end residues) at 1 uM using KKKSPGEYVNIEFG as substrate incubated for 40 mins in presence of [gamma-33P]-ATP by scintillation counting method relative to control; procedure, shortened: as §2
[5] = molecular target: Ephrin type-B receptor 4 (Homo sapiens) (UniProt P54760); experiment: Inhibition of recombinant human EPhB4 (561 to end residues) at 1 uM using poly (Glu, Tyr) 4:1 as substrate incubated for 40 mins in presence of [gamma-33P]-ATP by scintillation counting method relative to control
[6] = molecular target: Macrophage colony-stimulating factor 1 receptor (Homo sapiens) (UniProt P07333); experiment: Inhibition of recombinant human FMS (538 to end residues) at 1 uM using KKKSPGEYVNIEF as substrate incubated for 40 mins in presence of [gamma-33P]-ATP by scintillation counting method relative to control
[7] = molecular target: Inhibitor of nuclear factor kappa-B kinase subunit beta (Homo sapiens) (UniProt O14920); experiment: Inhibition of recombinant human full length IKKbeta at 1 uM using peptide as substrate incubated for 40 mins in presence of [gamma-33P]-ATP by scintillation counting method relative to control
[8] = molecular target: Tyrosine-protein kinase Lck (Homo sapiens) (UniProt P06239); experiment: Inhibition of recombinant human full length LCK at 1 uM using KVEKIGEGTYGVVYK as substrate incubated for 40 mins in presence of [gamma-33P]-ATP by scintillation counting method relative to control
[9] = molecular target: Mitogen-activated protein kinase kinase kinase 10 (Homo sapiens) (UniProt Q02779); experiment: Inhibition of recombinant human MLK2 (1 to 449 residues) at 1 uM using myelin basic protein as substrate incubated for 40 mins in presence of [gamma-33P]-ATP by scintillation counting method relative to control
[10] = molecular target: Ribosomal protein S6 kinase alpha-4 (Homo sapiens) (UniProt O75676); experiment: Inhibition of recombinant human MSK2 (2 to end residues) at 1 uM using GRPRTSSFAEGKK as substrate incubated for 40 mins in presence of [gamma-33P]-ATP by scintillation counting method relative to control
[11] = molecular target: Serine/threonine-protein kinase Nek9 (Homo sapiens) (UniProt Q8TD19); experiment: Inhibition of recombinant human NEK9 (1 to 324 residues) at 1 uM using myelin basic protein as substrate incubated for 40 mins in presence of [gamma-33P]-ATP by scintillation counting method relative to control
[12] = molecular target: Ribosomal protein S6 kinase alpha-6 (Homo sapiens) (UniProt Q9UK32); experiment: Inhibition of recombinant human full length RSK4 at 1 uM using LRRASLG as substrate incubated for 40 mins in presence of [gamma-33P]-ATP by scintillation counting method relative to control
[13] = molecular target: Testis-specific serine/threonine-protein kinase 3 (Homo sapiens) (UniProt Q96PN8); experiment: Inhibition of recombinant human full length TSSK3 at 1 uM using AMARAASAAALARRR as substrate incubated for 40 mins in presence of [gamma-33P]-ATP by scintillation counting method relative to control
Procedure, shortened: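 Single-point inhibition at 1 uM measured in a commercial kinase profiling panel (KinaseProfiler); each value is the mean of two independent experiments.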

[14] = molecular target: STE20-like serine/threonine-protein kinase (Homo sapiens) (UniProt Q9H2G2); experiment: Inhibition of recombinant human SLK (1 to 373 residues) at 1 uM using RLGRDKYKTLRQIRQ as substrate incubated for 40 mins in presence of [gamma-33P]-ATP by scintillation counting method relative to control
[15] = molecular target: Mast/stem cell growth factor receptor Kit (Homo sapiens) (UniProt P10721); experiment: Inhibition of recombinant human cKIT (544 to end residues) at 1 uM using poly(Glu, Tyr) 4:1 as substrate incubated for 40 mins in presence of [gamma-33P]-ATP by scintillation counting method relative to control
Procedure, shortened: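 Tested at a single 1 uM in an outsourced commercial kinase-profiling panel, read as percent inhibition. Each value is the mean of two independent experiments.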

[16] = Toxicity in NOD/SCID BALB/c mouse xenografted with human SiHa cells assessed as effect on blood parameter by measuring neutrophils content at 40 mg/kg, po administered once two days for 4 times by hematology analyzer; format: organism-based; settings: in vivo
Mus musculus = experiment: Antiangiogenic activity in Matrigel plug angiogenic BALB/c mouse assessed as reduction in blood vessel formation at 20 mg/kg, sc measured after 10 days by Matrigel plug assay; format: functional, organism-based
Procedure, shortened: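 Balb/c mice, 5 weeks old, were injected subcutaneously with 750 µL of a 2:1 mix of growth factor-reduced Matrigel and compound (10 or 20 mg/kg) or vehicle. Plugs were harvested after 10 days and the subcutaneous vessels photographed.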

SiHa [17] = experiment: Induction of apoptosis in human SiHa cells assessed as decrease in Bcl2 expression at 40 nM incubated for 48 hrs by Western blot analysis; format: functional, cell-based; procedure, shortened: as §1
SiHa [18] = experiment: Induction of apoptosis in human SiHa cells at 40 nM incubated for 48 hrs by annexin V FITC and propidium iodide staining based flow cytometry; format: functional, cell-based
Procedure, shortened: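 Annexin V-FITC/PI double staining with flow-cytometric readout. MDA-MB-231, T-47D, SiHa and HeLa cells were treated with graded concentrations for 48 h. MDA-MB-231 and T-47D were grown in DMEM and SiHa in 1640 medium, each with 10% FBS and 1% penicillin/streptomycin at 37°C under 5% CO2. Early- and late-stage apoptotic fractions were scored.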

Serine/threonine-protein kinase Nek9 (Homo sapiens), sequence (Q8TD19 whole entry, the tested form may be a part): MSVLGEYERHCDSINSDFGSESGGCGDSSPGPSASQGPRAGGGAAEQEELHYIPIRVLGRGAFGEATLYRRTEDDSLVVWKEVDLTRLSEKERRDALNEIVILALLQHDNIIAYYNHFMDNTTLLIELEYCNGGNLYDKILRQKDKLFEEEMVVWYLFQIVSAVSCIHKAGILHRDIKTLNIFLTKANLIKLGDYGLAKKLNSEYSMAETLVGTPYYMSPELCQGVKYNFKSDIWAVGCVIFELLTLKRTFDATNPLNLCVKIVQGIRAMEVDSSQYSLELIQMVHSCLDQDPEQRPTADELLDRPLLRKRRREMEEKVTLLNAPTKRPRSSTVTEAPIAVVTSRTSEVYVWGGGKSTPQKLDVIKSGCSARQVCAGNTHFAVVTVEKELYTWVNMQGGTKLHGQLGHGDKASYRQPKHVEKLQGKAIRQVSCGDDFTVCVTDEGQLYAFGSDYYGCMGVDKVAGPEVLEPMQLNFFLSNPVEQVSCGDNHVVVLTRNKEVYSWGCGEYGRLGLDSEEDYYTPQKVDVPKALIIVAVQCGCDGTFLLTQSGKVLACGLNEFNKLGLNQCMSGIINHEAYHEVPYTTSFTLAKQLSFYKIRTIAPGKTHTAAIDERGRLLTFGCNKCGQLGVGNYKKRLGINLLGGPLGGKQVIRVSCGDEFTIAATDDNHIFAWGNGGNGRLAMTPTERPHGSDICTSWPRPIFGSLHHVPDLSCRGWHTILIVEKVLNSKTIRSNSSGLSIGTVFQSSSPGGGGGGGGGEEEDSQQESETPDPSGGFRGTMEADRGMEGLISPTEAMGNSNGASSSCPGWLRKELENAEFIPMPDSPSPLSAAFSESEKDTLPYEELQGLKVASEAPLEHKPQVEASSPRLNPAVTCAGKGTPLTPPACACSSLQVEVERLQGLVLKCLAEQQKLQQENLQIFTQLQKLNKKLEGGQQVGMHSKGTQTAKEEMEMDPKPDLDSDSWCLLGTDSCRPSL
Ribosomal protein S6 kinase alpha-4 (Homo sapiens), sequence (O75676 whole entry, looked up, the tested form may be a part): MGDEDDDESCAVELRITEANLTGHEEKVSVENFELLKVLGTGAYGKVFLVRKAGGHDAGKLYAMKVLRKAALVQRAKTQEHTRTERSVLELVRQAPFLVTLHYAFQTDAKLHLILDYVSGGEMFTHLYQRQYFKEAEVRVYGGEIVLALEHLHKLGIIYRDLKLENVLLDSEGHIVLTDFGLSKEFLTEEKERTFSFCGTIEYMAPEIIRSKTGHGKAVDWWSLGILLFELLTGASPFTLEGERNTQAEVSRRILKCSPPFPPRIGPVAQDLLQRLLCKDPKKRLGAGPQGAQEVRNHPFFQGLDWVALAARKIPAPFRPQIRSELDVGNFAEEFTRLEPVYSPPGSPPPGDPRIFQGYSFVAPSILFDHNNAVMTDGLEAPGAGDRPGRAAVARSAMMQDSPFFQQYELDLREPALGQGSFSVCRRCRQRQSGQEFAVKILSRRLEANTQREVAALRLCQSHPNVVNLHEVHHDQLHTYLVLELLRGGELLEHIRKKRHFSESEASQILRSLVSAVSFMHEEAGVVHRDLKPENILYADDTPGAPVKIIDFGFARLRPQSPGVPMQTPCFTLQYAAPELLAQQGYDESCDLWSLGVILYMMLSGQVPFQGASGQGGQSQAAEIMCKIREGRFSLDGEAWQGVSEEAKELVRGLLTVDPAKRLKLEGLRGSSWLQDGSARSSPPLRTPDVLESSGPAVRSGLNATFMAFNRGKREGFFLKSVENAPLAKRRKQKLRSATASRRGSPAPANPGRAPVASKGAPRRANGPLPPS
Testis-specific serine/threonine-protein kinase 3 (Homo sapiens), sequence (Q96PN8 whole entry): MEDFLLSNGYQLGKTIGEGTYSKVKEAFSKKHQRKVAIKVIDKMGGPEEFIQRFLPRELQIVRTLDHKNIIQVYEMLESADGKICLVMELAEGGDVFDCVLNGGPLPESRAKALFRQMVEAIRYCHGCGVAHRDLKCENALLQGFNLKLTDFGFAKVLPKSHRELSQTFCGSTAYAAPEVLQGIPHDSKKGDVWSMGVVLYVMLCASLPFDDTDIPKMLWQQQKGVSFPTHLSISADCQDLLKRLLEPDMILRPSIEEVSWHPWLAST
Tyrosine-protein kinase Blk (Homo sapiens), sequence (P51451 2-505 limits assumed): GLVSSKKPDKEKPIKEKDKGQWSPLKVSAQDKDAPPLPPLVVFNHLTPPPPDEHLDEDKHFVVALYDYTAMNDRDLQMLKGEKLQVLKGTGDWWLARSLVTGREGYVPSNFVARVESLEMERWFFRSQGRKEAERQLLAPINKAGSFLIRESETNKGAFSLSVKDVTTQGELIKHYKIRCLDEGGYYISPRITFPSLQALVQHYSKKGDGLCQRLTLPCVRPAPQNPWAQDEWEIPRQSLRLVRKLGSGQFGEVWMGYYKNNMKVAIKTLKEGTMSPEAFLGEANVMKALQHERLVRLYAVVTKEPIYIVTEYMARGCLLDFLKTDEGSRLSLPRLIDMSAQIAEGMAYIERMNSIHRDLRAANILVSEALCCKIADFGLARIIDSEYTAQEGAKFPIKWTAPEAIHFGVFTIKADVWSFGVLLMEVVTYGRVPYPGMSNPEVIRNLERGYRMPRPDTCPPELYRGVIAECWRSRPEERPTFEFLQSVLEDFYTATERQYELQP
Mast/stem cell growth factor receptor Kit (Homo sapiens), sequence (P10721 whole entry): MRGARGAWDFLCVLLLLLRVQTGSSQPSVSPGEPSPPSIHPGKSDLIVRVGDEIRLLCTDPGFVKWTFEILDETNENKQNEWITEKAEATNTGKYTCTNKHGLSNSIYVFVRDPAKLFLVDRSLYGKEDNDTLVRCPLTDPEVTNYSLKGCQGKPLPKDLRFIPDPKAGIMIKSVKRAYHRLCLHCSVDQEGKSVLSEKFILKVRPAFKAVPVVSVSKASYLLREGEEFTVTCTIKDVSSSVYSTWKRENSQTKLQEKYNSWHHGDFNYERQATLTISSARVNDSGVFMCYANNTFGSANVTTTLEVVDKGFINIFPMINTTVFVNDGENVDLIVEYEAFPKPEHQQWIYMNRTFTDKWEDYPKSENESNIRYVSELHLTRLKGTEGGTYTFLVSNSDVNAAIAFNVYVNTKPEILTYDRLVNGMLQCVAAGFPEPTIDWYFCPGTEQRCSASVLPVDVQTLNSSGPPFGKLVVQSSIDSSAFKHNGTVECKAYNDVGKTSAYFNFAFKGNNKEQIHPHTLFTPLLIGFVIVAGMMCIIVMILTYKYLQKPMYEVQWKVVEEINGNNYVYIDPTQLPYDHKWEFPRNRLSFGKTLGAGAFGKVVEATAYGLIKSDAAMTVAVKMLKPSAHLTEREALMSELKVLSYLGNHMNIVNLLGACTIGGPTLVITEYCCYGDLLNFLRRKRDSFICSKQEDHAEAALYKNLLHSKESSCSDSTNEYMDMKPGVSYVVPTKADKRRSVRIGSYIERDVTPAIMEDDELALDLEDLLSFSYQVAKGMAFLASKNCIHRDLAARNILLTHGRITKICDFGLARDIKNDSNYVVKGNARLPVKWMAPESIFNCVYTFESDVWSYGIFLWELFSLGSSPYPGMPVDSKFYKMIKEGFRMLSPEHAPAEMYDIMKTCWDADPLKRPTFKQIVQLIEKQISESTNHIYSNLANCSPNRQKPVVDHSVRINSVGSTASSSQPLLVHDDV
Macrophage colony-stimulating factor 1 receptor (Homo sapiens), sequence (P07333 whole entry): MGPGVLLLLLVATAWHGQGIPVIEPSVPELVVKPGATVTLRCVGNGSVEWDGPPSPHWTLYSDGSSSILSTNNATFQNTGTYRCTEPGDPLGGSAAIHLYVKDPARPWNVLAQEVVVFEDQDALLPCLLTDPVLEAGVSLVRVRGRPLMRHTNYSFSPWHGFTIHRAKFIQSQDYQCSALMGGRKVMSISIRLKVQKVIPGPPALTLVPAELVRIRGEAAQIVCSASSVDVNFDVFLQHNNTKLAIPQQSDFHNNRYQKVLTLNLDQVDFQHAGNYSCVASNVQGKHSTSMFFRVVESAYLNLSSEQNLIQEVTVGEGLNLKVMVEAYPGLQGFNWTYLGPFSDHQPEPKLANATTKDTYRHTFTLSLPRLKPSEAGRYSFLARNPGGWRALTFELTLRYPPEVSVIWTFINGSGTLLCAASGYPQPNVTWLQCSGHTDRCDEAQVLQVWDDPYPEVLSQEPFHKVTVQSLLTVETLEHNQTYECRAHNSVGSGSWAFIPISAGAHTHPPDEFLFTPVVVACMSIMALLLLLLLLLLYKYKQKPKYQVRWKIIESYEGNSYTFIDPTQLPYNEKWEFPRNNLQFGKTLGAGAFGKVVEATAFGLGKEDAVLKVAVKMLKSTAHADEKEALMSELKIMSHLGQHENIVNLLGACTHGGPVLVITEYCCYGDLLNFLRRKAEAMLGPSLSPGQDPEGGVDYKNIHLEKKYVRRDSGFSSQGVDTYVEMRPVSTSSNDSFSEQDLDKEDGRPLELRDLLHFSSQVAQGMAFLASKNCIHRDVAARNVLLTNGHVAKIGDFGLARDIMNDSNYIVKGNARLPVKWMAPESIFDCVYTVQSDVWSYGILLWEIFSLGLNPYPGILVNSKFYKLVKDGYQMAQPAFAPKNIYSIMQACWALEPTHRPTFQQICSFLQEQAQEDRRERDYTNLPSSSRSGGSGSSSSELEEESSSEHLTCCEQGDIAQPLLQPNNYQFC
Tyrosine-protein kinase Lck (Homo sapiens), sequence (P06239 2-509 limits assumed): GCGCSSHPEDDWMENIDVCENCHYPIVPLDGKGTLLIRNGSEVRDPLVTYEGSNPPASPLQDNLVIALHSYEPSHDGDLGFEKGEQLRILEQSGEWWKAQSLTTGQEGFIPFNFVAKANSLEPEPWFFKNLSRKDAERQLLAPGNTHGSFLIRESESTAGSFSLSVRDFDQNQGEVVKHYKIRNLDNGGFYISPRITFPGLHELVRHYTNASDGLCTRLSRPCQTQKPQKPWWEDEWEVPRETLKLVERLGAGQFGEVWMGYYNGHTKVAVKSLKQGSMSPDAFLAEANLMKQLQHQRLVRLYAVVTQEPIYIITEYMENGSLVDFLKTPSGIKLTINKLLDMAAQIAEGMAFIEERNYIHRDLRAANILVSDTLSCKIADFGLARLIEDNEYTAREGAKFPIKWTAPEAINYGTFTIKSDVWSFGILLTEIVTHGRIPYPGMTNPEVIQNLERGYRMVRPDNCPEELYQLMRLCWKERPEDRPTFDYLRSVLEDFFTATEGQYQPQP

Cc1ccc(NC(=O)C2(C(=O)Nc3ccc(Nc4ncc(F)c(-c5cc(F)c6nc(C)n(C(C)C)c6c5)n4)cc3)CC2)cc1
Activity (SiHa [1]): Active | AUC(0-inf) [2]: 6000 ng·h/mL | IC50 (CDK4/Cyclin D3): 46 nM | inhibition [3]: 39% | inhibition [4]: 73% | inhibition [5]: 42% | inhibition [6]: 64% | inhibition [7]: 11% | inhibition [8]: 49% | inhibition [9]: 2% | inhibition [10]: 78% | inhibition [11]: 71% | inhibition [12]: 22% | inhibition [13]: 0% | inhibition [14]: 90% | inhibition [15]: 17% | Activity [16]: Non-Toxic

COc1cc2nccc(Oc3ccc(NC(=O)C4(C(=O)Nc5ccc(F)cc5)CC4)cc3)c2cc1OC [CABOZANTINIB]
inhibition (Mus musculus): Active | Activity (SiHa [17]): Active | Activity (SiHa [18]): Active
